How the values were obtained:
[1] = target: T1, Metabotropic glutamate receptor 2 (Homo sapiens, UniProt Q14416); test: Displacement of [3H]JNJ-46281222 from human metabotropic glutamate receptor 2 expressed in CHOK1 cell membranes assessed as association rate constant measured every 30 sec for 120 mins by scintillation proximity assay
Method in brief: (§1)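 For the SPA competition association, CHO-K1_hmGlu2 membranes (20 µg) were pre-coupled 30 min to WGA SPA beads, then mixed with 6 nM [3H]JNJ-46281222, competitor and 1 mM glutamate. Counts were read every 30 s for 120 min at 28°C.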
Target sequence in this assay (Q14416 19-872 limits assumed): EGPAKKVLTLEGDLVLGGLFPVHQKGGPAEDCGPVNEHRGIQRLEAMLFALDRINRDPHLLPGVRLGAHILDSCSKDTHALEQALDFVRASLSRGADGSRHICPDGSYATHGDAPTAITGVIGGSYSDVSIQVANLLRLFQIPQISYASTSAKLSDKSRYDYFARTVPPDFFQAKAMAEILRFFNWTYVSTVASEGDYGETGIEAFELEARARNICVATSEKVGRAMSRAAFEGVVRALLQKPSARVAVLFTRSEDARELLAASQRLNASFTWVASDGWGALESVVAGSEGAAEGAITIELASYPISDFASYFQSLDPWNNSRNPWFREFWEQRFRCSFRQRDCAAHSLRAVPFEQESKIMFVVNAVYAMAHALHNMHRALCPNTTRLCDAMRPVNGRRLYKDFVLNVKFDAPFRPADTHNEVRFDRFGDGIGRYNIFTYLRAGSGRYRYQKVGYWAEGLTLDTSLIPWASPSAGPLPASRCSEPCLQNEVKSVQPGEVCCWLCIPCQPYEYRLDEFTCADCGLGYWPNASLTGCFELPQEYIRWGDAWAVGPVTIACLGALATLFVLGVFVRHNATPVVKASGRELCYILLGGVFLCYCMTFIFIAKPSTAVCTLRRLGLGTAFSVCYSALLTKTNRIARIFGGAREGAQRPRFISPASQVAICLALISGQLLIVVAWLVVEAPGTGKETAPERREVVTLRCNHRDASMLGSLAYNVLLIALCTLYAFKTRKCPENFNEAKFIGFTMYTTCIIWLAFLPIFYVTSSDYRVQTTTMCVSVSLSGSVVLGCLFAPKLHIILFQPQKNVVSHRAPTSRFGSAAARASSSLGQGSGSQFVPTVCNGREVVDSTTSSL

[2] = target: T1, Metabotropic glutamate receptor 2; test: Displacement of [3H]JNJ-46281222 from human metabotropic glutamate receptor 2 expressed in CHOK1 cell membranes assessed as dissociation rate constant measured every 30 sec for 120 mins by scintillation proximity assay; method in brief: as §1
Target sequence in this assay (Q14416 19-872 limits assumed): as above

[3] = target: T1, Metabotropic glutamate receptor 2; test: Displacement of [3H]JNJ-46281222 from human metabotropic glutamate receptor 2 expressed in CHOK1 cell membranes assessed as residence time measured every 30 sec for 120 mins by scintillation proximity assay; method in brief: as §1
Target sequence in this assay (Q14416 19-872 limits assumed): as above

[4] = target: T1, Metabotropic glutamate receptor 2; test: Binding affinity to human metabotropic glutamate receptor 2 expressed in CHOK1 cell membranes by scintillation proximity assay
Target sequence in this assay (Q14416 whole entry): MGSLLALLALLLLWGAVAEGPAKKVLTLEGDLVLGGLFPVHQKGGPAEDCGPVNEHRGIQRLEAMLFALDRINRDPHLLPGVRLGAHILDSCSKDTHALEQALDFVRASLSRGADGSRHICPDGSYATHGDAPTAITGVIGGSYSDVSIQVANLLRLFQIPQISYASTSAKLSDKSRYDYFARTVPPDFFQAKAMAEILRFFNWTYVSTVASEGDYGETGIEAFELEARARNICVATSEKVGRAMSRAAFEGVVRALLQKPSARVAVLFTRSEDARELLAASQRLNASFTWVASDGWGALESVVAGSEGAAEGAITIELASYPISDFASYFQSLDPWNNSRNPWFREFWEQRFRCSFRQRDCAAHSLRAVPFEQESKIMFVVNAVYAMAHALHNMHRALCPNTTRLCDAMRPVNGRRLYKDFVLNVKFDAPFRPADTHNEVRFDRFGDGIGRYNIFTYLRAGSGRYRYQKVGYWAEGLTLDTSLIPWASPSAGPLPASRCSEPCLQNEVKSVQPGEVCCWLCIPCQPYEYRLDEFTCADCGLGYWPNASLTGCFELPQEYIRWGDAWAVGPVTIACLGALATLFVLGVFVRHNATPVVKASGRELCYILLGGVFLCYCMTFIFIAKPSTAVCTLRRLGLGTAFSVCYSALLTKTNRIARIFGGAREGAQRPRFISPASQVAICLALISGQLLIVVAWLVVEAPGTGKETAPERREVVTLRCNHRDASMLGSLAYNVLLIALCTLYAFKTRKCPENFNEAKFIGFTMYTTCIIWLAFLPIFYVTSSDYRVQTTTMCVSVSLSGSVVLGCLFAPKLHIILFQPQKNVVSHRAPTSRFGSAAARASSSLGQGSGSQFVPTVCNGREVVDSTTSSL

[5] = target: T1, Metabotropic glutamate receptor 2; test: Positive allosteric modulation of human metabotropic glutamate receptor 2 expressed in CHOK1 cell membranes assessed as increase in glutamate-induced [35S]GTPgammaS binding preincubated for 30 mins followed by [35S]GTPgammaS addition measured after 30 mins by Topcount scintillation counting method; assay type: functional
Target sequence in this assay (Q14416 whole entry): as above

[6] = target: T1, Metabotropic glutamate receptor 2; test: Displacement of [3H]-JNJ46281222 from human metabotropic glutamate receptor 2 expressed in CHOK1 cell membranes after 60 mins by microbeta counting analysis
Target sequence in this assay (Q14416 whole entry): as above

| Compound | K [1] | K [2] [min⁻¹] | TIME [3] [h] | Kd [4] [nM] | EC50 [5] [nM] | Ki [6] [nM] |
| --- | --- | --- | --- | --- | --- | --- |
| Cc1c(OCc2cccc(-c3ccc(C(=O)O)cc3)c2)cc2c(c1C)C(=O)C(C1CCCC1)C2 (stereo not given) | 4.6 ×10⁶ /M/min | 0.086 | 0.193 |  |  |  |
| O[C@H]1CC[C@@H](Oc2ccc(-c3ccn4c(CC(F)(F)F)nnc4c3Cl)cc2Cl)CC1 | 6.9 ×10⁶ /M/min | 0.056 | 0.295 | 8.1 | 97.7 | 32.4 |
| Fc1cc(-c2ccn3c(CC4CC4)nnc3c2Cl)ccc1Oc1ccnc(C2CC2)c1 | 1.7 ×10⁶ /M/min | 0.073 | 0.228 | 42.7 | 87.1 | 53.7 |
| CC(C)Nc1ccc(-c2ccn3c(CC4CC4)nnc3c2Cl)cc1F | 5 ×10⁶ /M/min | 0.101 | 0.165 | 20.3 | 224 | 61.7 |
| COc1ccc(COc2ccc(-c3ccn4c(CC5CC5)nnc4c3C(F)(F)F)cc2)cn1 | 1.4 ×10⁷ /M/min | 0.125 | 0.133 | 8.7 | 57.5 | 8.71 |
| FC(F)(F)c1c(-c2ccc(CNC3CCOCC3)c(Cl)c2)ccn2c(CC3CC3)nnc12 | 1.7 ×10⁶ /M/min | 0.091 | 0.183 | 54 | 631 | 61.7 |
| Clc1cc(-c2ccn3c(CC4CC4)nnc3c2Cl)ccc1OC1CCOCC1 | 3.3 ×10⁶ /M/min | 0.092 | 0.182 | 28.1 | 224 | 22.9 |
| CC(C)Nc1ccc(-c2ccn3c(CC4CC4)nnc3c2C(F)(F)F)cc1Cl | 3.6 ×10⁷ /M/min | 0.121 | 0.137 | 3.4 | 17.4 | 3.89 |
| CCc1cc(Oc2ccc(-c3ccn4c(CC5CC5)nnc4c3Cl)cc2F)ccn1 | 3 ×10⁶ /M/min | 0.069 | 0.24 | 23.3 | 100 | 18.6 |
| O[C@H]1CC[C@H](Oc2ccc(-c3ccn4c(CC(F)(F)F)nnc4c3Cl)cc2Cl)CC1 | 8.3 ×10⁶ /M/min | 0.137 | 0.122 | 16.6 | 158 | 11.5 |
| Cc1ccc(Oc2ccc(-c3ccn4c(CC(F)(F)F)nnc4c3Cl)cc2F)c(C)n1 | 2.9 ×10⁷ /M/min | 0.096 | 0.175 | 3.3 | 29.5 | 7.94 |
| Clc1cc(-c2ccn3c(CC4CC4)nnc3c2Cl)ccc1NC1CCOCC1 | 7 ×10⁶ /M/min | 0.136 | 0.122 | 19.5 | 148 | 38.9 |
| O[C@H]1CC[C@H](Nc2ccc(-c3ccn4c(CC5CC5)nnc4c3C(F)(F)F)cc2Cl)CC1 | 1.1 ×10⁷ /M/min | 0.033 | 0.513 |  |  |  |
| O[C@H]1CC[C@H](Nc2ccc(-c3ccn4c(CC5CC5)nnc4c3Cl)cc2Cl)CC1 | 6.7 ×10⁶ /M/min | 0.084 | 0.197 | 12.7 | 33.1 | 3.02 |
| COc1ccc(COc2ccc(-c3ccn4c(CC5CC5)nnc4c3C(F)(F)F)cc2F)cn1 | 1.1 ×10⁷ /M/min | 0.173 | 0.0967 | 16 | 40.7 | 11.7 |
| CCOCc1nnc2c(Cl)c(-c3ccc(Oc4ccc(C)nc4C)c(F)c3)ccn12 | 3 ×10⁶ /M/min | 0.076 | 0.22 | 25.2 | 74.1 | 6.46 |

| Compound | K [1] | K [2] [min⁻¹] | TIME [3] [h] | Kd [4] [nM] | EC50 [5] [nM] | Ki [6] [nM] |
| --- | --- | --- | --- | --- | --- | --- |
| COc1ccc(CNc2ccc(-c3ccn4c(CC5CC5)nnc4c3Cl)cc2)cn1 | 6.2 ×10⁶ /M/min | 0.097 | 0.172 | 15.6 | 151 | 7.41 |
| Cc1ccc(Oc2ccc(-c3ccn4c(CC5CC5)nnc4c3C)cc2Cl)c(C)n1 | 5.5 ×10⁶ /M/min | 0.096 | 0.175 | 17.4 | 17.4 | 14.8 |
| COc1ccc(CNc2ccc(-c3ccn4c(CC5CC5)nnc4c3C(F)(F)F)cc2F)cn1 | 1.5 ×10⁷ /M/min | 0.044 | 0.378 | 2.9 | 5.89 | 2.04 |
| COc1ccc(CNc2ccc(-c3ccn4c(CC5CC5)nnc4c3C(F)(F)F)cc2)cn1 | 3.4 ×10⁷ /M/min | 0.069 | 0.243 | 2 | 15.1 | 3.16 |
| Cc1cc(Oc2ccc(-c3ccn4c(CC5CC5)nnc4c3C(F)(F)F)cc2F)ccn1 | 9.8 ×10⁶ /M/min | 0.09 | 0.185 | 9.2 | 56.2 | 7.08 |
| Cc1ccc(Oc2ccc(-c3ccn4c(CC5CC5)nnc4c3C(F)(F)F)cc2Cl)c(C)n1 | 6.1 ×10⁶ /M/min | 0.044 | 0.378 | 7.3 | 2.88 | 1.51 |
| Cc1cc(-c2nc(CN3CCNCC3)no2)cc2c1C(=O)N(Cc1ccc(OC(F)(F)F)cc1)C2 | 2.1 ×10⁵ /M/min | 0.128 | 0.13 |  |  |  |
| Cc1ccc(Oc2ccc(-c3ccn4c(CC5CC5)nnc4c3Cl)cc2F)c(C)n1 | 6.3 ×10⁶ /M/min | 0.097 | 0.172 | 15.3 | 40.7 | 1.95 |
| O[C@H]1CC[C@@H](Nc2ccc(-c3ccn4c(CC5CC5)nnc4c3C(F)(F)F)cc2Cl)CC1 | 5.7 ×10⁶ /M/min | 0.058 | 0.285 |  |  |  |
| Cc1cc(Oc2ccc(-c3ccn4c(CC5CC5)nnc4c3Cl)cc2F)ccn1 | 2.6 ×10⁶ /M/min | 0.096 | 0.173 | 37.6 | 251 | 63.1 |
| Fc1cc(-c2ccn3c(CC4CC4)nnc3c2C(F)(F)F)ccc1NC1CC1 | 7.7 ×10⁷ /M/min | 0.086 | 0.198 | 1.1 | 30.2 | 3.63 |
| CC(C)Nc1ccc(-c2ccn3c(CC4CC4)nnc3c2C(F)(F)F)cc1F | 4.6 ×10⁷ /M/min | 0.1 | 0.167 | 2.2 | 93.3 | 8.91 |
| O[C@H]1CC[C@H](Oc2ccc(-c3ccn4c(CC5CC5)nnc4c3C(F)(F)F)cc2Cl)CC1 | 1.2 ×10⁷ /M/min | 0.036 | 0.468 | 3 | 25.1 | 1.91 |
| Cc1ccc(Oc2ccc(-c3ccn4c(CC5CC5)nnc4c3C(C)C)cc2F)c(C)n1 | 6.5 ×10⁶ /M/min | 0.07 | 0.237 | 10.7 | 28.2 | 25.1 |
| CCOCc1nnc2c(C(F)(F)F)c(-c3ccc(Oc4ccc(C)nc4C)c(F)c3)ccn12 | 3.6 ×10⁷ /M/min | 0.075 | 0.223 | 2.1 | 29.5 | 11.7 |
| Clc1cc(-c2ccn3c(CC4CC4)nnc3c2Cl)ccc1NC1CC1 | 1.4 ×10⁷ /M/min | 0.084 | 0.198 | 6.1 | 29.5 | 6.76 |

Reference: ChEMBL document CHEMBL4038323, “Discovery and Kinetic Profiling of 7-Aryl-1,2,4-triazolo[4,3-a]pyridines: Positive Allosteric Modulators of the Metabotropic Glutamate Receptor 2” (J Med Chem, 2017)
